Assays:
[1] = test system: Canis familiaris; test: Antihypertensive activity by the increase in the vertebral blood flow in anesthetized dogs expressed as duration of half of the maximum change in blood flow.; format: functional, Canis lupus familiaris
How it was run: (§1)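 Anesthetized dogs; compounds given intraarterially. Vertebral blood flow recorded, and a dose-response curve built from peak responses. Potency given as ratio to diltiazem, calculated from the dose-response curves. Half duration is the time, in minutes, that blood flow stays at one-half of the maximum change.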

[2] = species: Canis familiaris; test: Antihypertensive activity expressed as the ratio of the potency evaluated by increased vertebral blood flow (VBF) to that of diltiazem.; format: functional, Canis lupus familiaris; how it was run: as §1
[3] = species: Cavia porcellus; test: (§2) Increase in the coronary blood flow (CBF) was determined in isolated guinea pig heart at a dose of 100 ug/heart; format: functional, Artery
How it was run: (§3)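 Hartley guinea pig hearts perfused by the Langendorff method with modified Locke-Ringer solution containing defibrinated rabbit blood, at 40 cm H2O and 29 ± 1 °C. Compounds in saline injected into the aortic cannula at 3, 10, 30 or 100 μg/heart. Coronary flow measured by drop counter; graded by the lowest dose giving an increase of at least 0.5 mL/min.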

[4] = species: Cavia porcellus; test: Increase in the coronary blood flow (CBF) was determined in isolated guinea pig heart at a dose of 30 ug/heart; format: functional, Artery; how it was run: as §3
[5] = species: Cavia porcellus; test: as §2; format: functional; how it was run: as §3
[6] = test system: Rattus norvegicus; test: Change in blood pressure in spontaneously hypertensive rats 1 hr following 30 mg/kg p.o.; format: functional; conditions: route oral
How it was run: (§4)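 Male spontaneously hypertensive rats, fasted 20 h. Compounds dissolved in deionized water and given orally (30 mg/kg; some at 100 mg/kg). Blood pressure measured by tail-cuff in conscious animals. Change (mmHg) taken from the predosing value at 1 and 4 h, or 1 and 5 h, after dosing. N = 3-6.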

[7] = test system: Rattus norvegicus; test: Hypotensive activity in SHR (spontaneously hypertensive rats) expressed as change in blood pressure(mmHg) after 4 hr dosing at a concentration of 30 mg/kg; format: functional; how it was run: as §4
[8] = test system: Rattus norvegicus; test: Hypotensive activity in SHR (spontaneously hypertensive rats) expressed as change in blood pressure(mmHg) after 5 hr dosing at a concentration of 30 mg/kg; format: functional; how it was run: as §4
[9] = test system: Rattus norvegicus; test: Hypotensive activity in SHR (spontaneously hypertensive rats) expressed as change in blood pressure(mmHg) after 4 hr dosing at a concentration of 100 mg/kg; format: functional; how it was run: as §4

CSc1ccc(C2Sc3cc(Cl)ccc3N(CCN(C)C)C(=O)C2O)cc1 (stereo unspecified)
Half duration [1]: 35 min | Potency ratio [2]: 0.09 | Increase in CBF [3]: >0.5 mL/min

CCOC(=O)OC1C(=O)N(CCN(C)C)c2ccc(Cl)cc2SC1c1ccc(OC)cc1 (stereo unspecified)
Half duration [1]: 44 min | Potency ratio [2]: 0.29 | Increase in CBF [3]: >0.5 mL/min

CCCCNC(=O)OC1C(=O)N(CCN(C)C)c2ccc(Cl)cc2SC1c1ccc(OC)cc1 (stereo unspecified)
Half duration [1]: 76 min | Potency ratio [2]: 0.31 | Increase in CBF [4]: >0.5 mL/min

COc1ccc(C2Sc3cc(F)ccc3N(CCN(C)C)C(=O)C2OC(=O)c2ccc([N+](=O)[O-])cc2)cc1 (stereo unspecified)
Half duration [1]: 48 min | Potency ratio [2]: 0.35 | Increase in CBF [4]: >0.5 mL/min

CCCN(C)CCN1C(=O)C(O)C(c2ccc(OC)cc2)Sc2cc(Cl)ccc21 (stereo unspecified)
Half duration [1]: 35 min | Potency ratio [2]: 0.24 | Increase in CBF [5]: >0.5 mL/min | Change in blood pressure [6]: -20 delta mmHg | Change in blood pressure [7]: -27.3 delta mmHg

C=CCN(C)CCN1C(=O)C(OC(C)=O)C(c2ccc(OC)cc2)Sc2cc(Cl)ccc21 (stereo unspecified)
Half duration [1]: 37 min | Potency ratio [2]: 1 | Increase in CBF [5]: >0.5 mL/min | Change in blood pressure [6]: -29 delta mmHg | Change in blood pressure [8]: -17 delta mmHg

CSc1ccc(C2Sc3cc(Cl)ccc3N(CCN(C)C)C(=O)C2OC(C)=O)cc1 (stereo unspecified)
Half duration [1]: 37 min | Potency ratio [2]: 0.21 | Increase in CBF [3]: >0.5 mL/min

CCCCNC(=O)OC1C(=O)N(CCN(C)C)c2ccc(F)cc2SC1c1ccc(OC)cc1 (stereo unspecified)
Half duration [1]: 58 min | Potency ratio [2]: 0.16 | Increase in CBF [4]: >0.5 mL/min

CCN(C)CCN1C(=O)C(O)C(c2ccc(OC)cc2)Sc2cc(Cl)ccc21 (stereo unspecified)
Half duration [1]: 38 min | Potency ratio [2]: 0.28 | Increase in CBF [5]: >0.5 mL/min | Change in blood pressure [6]: -21.3 delta mmHg | Change in blood pressure [7]: -39.3 delta mmHg

COc1ccc(C2Sc3cc(F)ccc3N(CCN(C)C)C(=O)C2OC(C)=O)cc1.Cl (stereo unspecified)
Half duration [1]: 71 min | Potency ratio [2]: 0.37 | Increase in CBF [5]: >0.5 mL/min | Change in blood pressure [6]: -64 delta mmHg | Change in blood pressure [7]: -50 delta mmHg

COc1ccc(C2Sc3cc(Cl)c(Cl)cc3N(CCN(C)C)C(=O)C2OC(C)=O)cc1.Cl (stereo unspecified)
Half duration [1]: 53 min | Potency ratio [2]: 0.51 | Increase in CBF [4]: >0.5 mL/min

COc1ccc(C2Sc3c(Cl)cccc3N(CCN(C)C)C(=O)C2O)cc1.Cl (stereo unspecified)
Half duration [1]: 52 min | Potency ratio [2]: 0.91 | Increase in CBF [4]: >0.5 mL/min

COc1ccc(C2Sc3c(ccc(Cl)c3Cl)N(CCN(C)C)C(=O)C2O)cc1.Cl (stereo unspecified)
Half duration [1]: 80 min | Potency ratio [2]: 0.62 | Increase in CBF [4]: >0.5 mL/min

COc1ccc(C2Sc3cccc(Cl)c3N(CCN(C)C)C(=O)C2OC(C)=O)cc1.Cl (stereo unspecified)
Half duration [1]: 53 min | Potency ratio [2]: 0.62 | Increase in CBF [5]: >0.5 mL/min | Change in blood pressure [6]: -22 delta mmHg | Change in blood pressure [7]: -13.7 delta mmHg

COc1ccc(C2Sc3cccc(Cl)c3N(CCN(C)C)C(=O)C2O)cc1.Cl (stereo unspecified)
Half duration [1]: 33 min | Potency ratio [2]: 0.2 | Increase in CBF [3]: >0.5 mL/min | Change in blood pressure [6]: -31.7 delta mmHg | Change in blood pressure [7]: -26 delta mmHg

COc1ccc(C2Sc3c(F)cccc3N(CCN(C)C)C(=O)C2OC(C)=O)cc1.Cl (stereo unspecified)
Half duration [1]: 43 min | Potency ratio [2]: 0.34 | Increase in CBF [5]: >0.5 mL/min | Change in blood pressure [6]: -39 delta mmHg | Change in blood pressure [7]: -60.3 delta mmHg

COc1ccc(C2Sc3cc(Cl)ccc3N(CCN(C)C)C(=O)C2OC)cc1 (single isomer, unassigned; (+))
Half duration [1]: 47 min | Potency ratio [2]: 0.58 | Change in blood pressure [6]: -76.8 delta mmHg | Change in blood pressure [8]: -56.5 delta mmHg

COc1ccc(C2Sc3cc(Cl)ccc3N(CCN(C)C)C(=O)C2OC=O)cc1 (single isomer, unassigned; (+))
Half duration [1]: 44 min | Potency ratio [2]: 0.73 | Increase in CBF [5]: >0.5 mL/min | Change in blood pressure [6]: -60 delta mmHg | Change in blood pressure [9]: -72.7 delta mmHg

COc1ccc(C2Sc3cc(Cl)ccc3N(CCN(C)C)C(=O)C2O)cc1 (single isomer, unassigned; (+))
Half duration [1]: 46 min | Potency ratio [2]: 0.94 | Increase in CBF [5]: >0.5 mL/min | Change in blood pressure ([6]; 30 mg/kg): -13.3 delta mmHg | Change in blood pressure ([7]; 30 mg/kg): -51.7 delta mmHg

COc1ccc(C2Sc3cc(Cl)ccc3N(CCN(C)C)C(=O)C2OCc2ccc([N+](=O)[O-])cc2)cc1 (single isomer, unassigned; (+))
Potency ratio [2]: 0.58 | Increase in CBF [5]: >0.5 mL/min | Change in blood pressure [6]: -11.5 delta mmHg | Change in blood pressure [8]: -8.8 delta mmHg

CCN(C)CCN1C(=O)C(OC(C)=O)C(c2ccc(OC)cc2)Sc2cc(Cl)ccc21 (single isomer, unassigned; (+))
Half duration [1]: 46 min | Potency ratio [2]: 0.9 | Increase in CBF [5]: >0.5 mL/min | Change in blood pressure [6]: -55.5 delta mmHg | Change in blood pressure [8]: -22.3 delta mmHg

CCC(=O)OC1C(=O)N(CCN(C)C)c2ccc(Cl)cc2SC1c1ccc(OC)cc1 (single isomer, unassigned; (+))
Half duration [1]: 64 min | Potency ratio [2]: 1.45 | Increase in CBF [4]: >0.5 mL/min | Change in blood pressure [6]: -67.7 delta mmHg | Change in blood pressure [9]: -60.7 delta mmHg

COc1ccc(C2Sc3cc(Cl)ccc3N(CCN(C)C)C(=O)C2O)cc1 (single isomer, unassigned; (-))
Half duration [1]: 23 min | Potency ratio [2]: 0.02 | Increase in CBF [5]: <0.5 mL/min | Change in blood pressure ([6]; 30 mg/kg): 1 delta mmHg | Change in blood pressure ([7]; 30 mg/kg): -20 delta mmHg

COc1ccc(C2Sc3cc(Cl)ccc3N(CCN(C)C)C(=O)C2OC(C)=O)cc1.Cl (single isomer, unassigned; (-))
Half duration [1]: 36 min | Potency ratio [2]: 0.06 | Increase in CBF [5]: <0.5 mL/min | Change in blood pressure ([6]; 30 mg/kg): -6 delta mmHg | Change in blood pressure ([7]; 30 mg/kg): -22.7 delta mmHg

COc1ccc(C2Sc3cc(Cl)ccc3N(CCN(C)C)C(=O)C2OC(C)=O)cc1.Cl (stereo in doubt; 2b)
Half duration [1]: 69 min | Potency ratio [2]: 1.15 | Increase in CBF [4]: >0.5 mL/min

COc1ccc(C2Sc3c(Cl)cccc3N(CCN(C)C)C(=O)C2OC(C)=O)cc1.Cl (stereo in doubt; 2cc)
Half duration [1]: 72 min | Potency ratio [2]: 0.75 | Increase in CBF [4]: >0.5 mL/min

COc1ccc(C2Sc3c(Cl)cccc3N(CCN(C)C)C(=O)C2O)cc1 (stereo in doubt; (+)-16m)
Half duration [1]: 46 min | Potency ratio [2]: 1.25 | Increase in CBF [4]: >0.5 mL/min | Change in blood pressure [6]: -46.7 delta mmHg | Change in blood pressure [7]: -30 delta mmHg

COc1ccc([C@@H]2Sc3ccccc3N(CCN(C)C)C(=O)[C@@H]2OC(C)=O)cc1 [DILTIAZEM]
Half duration [1]: 53 min | Potency ratio [2]: 1 | Increase in CBF [4]: >0.5 mL/min | Change in blood pressure [6]: -34 delta mmHg | Change in blood pressure [7]: -15 delta mmHg
